Sampled rows, rich in hits. Any-hit rate of the full collection: about 1.7%.
HNF4A DNA FP – change in binding of human HNF4 alpha to DNA; hit rate 0.3% among 360,000; HNF4a-FITC DNA binding, fluorescence polarization, 1 h; activity change, % at 10 µM; P41235; in the data active = activity change above about 30%, passing the limit was not always enough
TPT1 inh – C. albicans TPT1 enzyme inhibition; recombinant caTPT1, FP RNA substrate dephosphorylation; inhibition, % at 5 µM; hit rate 0.81% among 300,000;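 active = inhibition above the mean of all tested compounds plus 3 SD, set per screening campaign, cut at about 24% in these data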;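 also: plate controls were DMSO alone for no effect and ferristatin control at 100 nM for full effect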
CSN inh – blocks human CSN-mediated cullin deneddylation. Q92905. Purified CSN, SCF-Nedd8-OG deneddylation, fluorescence polarization. inhibition, % at 12.5 µM. hit rate 0.38% among 360,000;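 active = pattern-corrected inhibition above about 35%, with an unprinted fluorescence ratio check between 0.5 and 1.5, limit read from the data, passing the limit was not always enough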;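 also: 0% = enzyme with substrate and 100% = substrate without enzyme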
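Test system: Human Csn5 produced in HEK293T cells | Compound: 12.5 µM single point | Times: 90 min, room temperature | Signal: Fluorescence polarization readout | Read-out basis: % inhibition of substrate cleavage by Csn5 | Controls: no-enzyme wells high, enzyme-with-substrate wells low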
Rev-erbA mod – modulators of human Rev-erb alpha DNA binding; activity, % at 10 µM; Rev-erbα–FITC-DNA binding, fluorescence polarization, 90 min; hit rate 0.79% among 370,000; P20393;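 active = activity above about 14%, limit read from the data; passing the limit was not always enough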;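 also: 0% = DMSO wells with 35 nM protein and 100% = DMSO wells with 750 nM protein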
Target sequence (P20393 whole entry, looked up): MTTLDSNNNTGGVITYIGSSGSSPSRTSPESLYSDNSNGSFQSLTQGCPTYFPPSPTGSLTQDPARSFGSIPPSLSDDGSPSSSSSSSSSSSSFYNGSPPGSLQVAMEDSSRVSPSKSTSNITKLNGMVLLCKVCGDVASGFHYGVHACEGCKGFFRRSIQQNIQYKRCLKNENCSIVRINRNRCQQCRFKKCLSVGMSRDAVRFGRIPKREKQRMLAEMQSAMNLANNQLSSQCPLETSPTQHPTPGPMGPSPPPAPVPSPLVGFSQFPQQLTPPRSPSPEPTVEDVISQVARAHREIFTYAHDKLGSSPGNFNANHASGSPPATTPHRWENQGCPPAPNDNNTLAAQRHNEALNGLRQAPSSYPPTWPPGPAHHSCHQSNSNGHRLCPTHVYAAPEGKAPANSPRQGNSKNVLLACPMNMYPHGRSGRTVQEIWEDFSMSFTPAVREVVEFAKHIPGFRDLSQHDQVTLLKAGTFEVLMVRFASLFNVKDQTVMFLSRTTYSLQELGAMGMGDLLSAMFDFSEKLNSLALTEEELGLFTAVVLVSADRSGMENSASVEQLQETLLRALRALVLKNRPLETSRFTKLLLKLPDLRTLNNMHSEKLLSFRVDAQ
caTPT1 confirm – TPT1 (C. albicans) inhibition, confirmation. shares compounds with TPT1 inh. recombinant caTPT1, fluorescence polarization, RNase T1 coupled. inhibition, % at 5 µM. hit rate 74% among 2,400. AID 2149;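 active = inhibition above the primary screen limit, the mean inhibition of all tested compounds plus 3 SD, cut at about 25% in these data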
RNase T1 inh – blocks Aspergillus oryzae RNase T1, a TPT1 counter-screen | shares compounds with TPT1 inh | inhibition, % at 5 µM | RNase T1 cleavage, fluorescence polarization, 1536-well | hit rate 83% among 2,400;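 active = inhibition above the solvent-only control well mean plus 3 SD, limit set per screening run, cut at about 23% in these data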;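 also: plate controls were DMSO wells with enzyme for no effect and wells without RNase T1 for full effect; inhibitors block cleavage so intact labeled substrate keeps polarization high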
The depositor's hits bear a star; / = no result shown.

SMILES	HNF4A DNA FP	TPT1 inh	CSN inh	Rev-erbA mod	caTPT1 confirm	RNase T1 inh
Cc1ccc(C(=O)NCCN(C)C)c(C)c1	0	-7	-5	5	/	/
N#CCS(=O)(=O)c1cccc[n+]1[O-]	/	/	/	-1	/	/
Cc1cc(C)n2nc(SC(C)C(=O)NC3CCCCC3C)nc2n1 (centres undefined)	1	-2	1	3	/	/
CC(=O)Nc1cccc(-c2cc(NC=O)c3ncc(-c4ccc(C(C)=O)cc4)n3c2)c1	9	/	7	-7	/	/
COC(=O)/C(C#N)=C/c1ccc(OC(=O)c2ccccn2)cc1	45*	27*	5	-2	19	26*
CC1=Nc2ccccc2/C1=C\c1nc(-c2ccccc2)oc1O	28	80*	16	10	99*	108*
CCOC(=O)[C@@]12CCCC=C1N(CCc1ccc(Cl)cc1)C(=O)[C@H]2CC(=O)NCc1cccs1	/	/	/	5	/	/
Cn1cccc1C(=O)/C(C#N)=C/c1ccc(F)cc1	21	53*	29	1	80*	96*
CCOC(=O)c1sc2nc(N3CCCC3)c3c(c2c1N)CC(C)(C)OC3	4	-6	2	-2	/	/
Cc1cccc(N2CCN(C(=O)c3ccc4c(c3)NC(=O)C(CSCc3cccc(F)c3)N4)CC2C)c1 (centres undefined)	81*	98*	33	1	99*	110*
O=C(Nc1cccc(O)c1)c1cc2nc(-c3ccccc3)cc(-c3ccccc3)n2n1	-3	1	-1	2	/	/
Cc1ccc(/C=C2/NC(=O)N(Cc3ccccc3F)C2=O)s1	75	69*	41*	1	86*	86*
CCCc1cc(-n2ccnc2)n2c(nc3ccccc32)c1C#N	59*	118*	31	0	102*	104*
CN(C)c1ccc(/C=C/c2nc3ccccc3c(=O)n2CCO)cc1	113	80*	94	10	84*	95*
COc1ccc(C=C2NC(=S)NC2=O)cc1	2	/	4	0	/	/
CCOC(=O)c1sc(NC(=O)C2=COCCO2)c(C#N)c1C	-1	3	0	1	/	/
COC(=O)[C@]12C[C@H](CC(=O)NCC34CC5CC(CC(C5)C3)C4)C(=O)N(Cc3ccc4c(c3)OCO4)C1=C[C@H](C(C)(C)C)O[C@@H]2C	/	/	/	9	/	/
C=CCSc1nc2[nH]ncc2c(=O)[nH]1	1	-2	2	2	/	/
O=C(O)CSc1ncnc2scc(-c3ccc(Br)cc3)c12	2	35*	3	5	46*	55*
Nc1nc(SCC(=O)NCC2CCCO2)[nH]c(=O)c1NC(=O)c1ccc(F)c(F)c1 (centres undefined)	1	0	-1	0	/	/
CN(C)S(=O)(=O)Nc1cccc(Br)c1	5	2	2	-2	/	/
CSCCC(NC(=O)C(Cc1c[nH]c2ccccc12)NC(=O)CCNC(=O)OC(C)(C)C)C(=O)NC(CC(=O)O)C(=O)NC(Cc1ccccc1)C(N)=O (centres undefined)	/	/	/	-6	/	/
N#CC1=C(N)SC(N)=C(C#N)C1c1ccc([N+](=O)[O-])cc1	20	40*	26	-1	7	9
CN(C)/N=C/C=C1\CC/C(=C\c2ccc(Br)cc2)C1=O	29	77*	22	7	55*	66*
Cc1cc(NC(=O)Cc2cn(C)c3ccccc23)ccc1Oc1cccnc1	/	/	/	5	/	/
SMILES	HNF4A DNA FP	TPT1 inh	CSN inh	Rev-erbA mod	caTPT1 confirm	RNase T1 inh
COC(=O)C1=C(C)N(Cc2ccc(C(F)(F)F)cc2)C(=NCc2ccccc2)NC1c1cccc(Cl)c1 (centres undefined)	/	/	/	1	/	/
Cc1[nH]c2ccccc2c1CC(=O)Nc1ccc(Nc2cccnc2)c(-c2ccc(C(C)(C)C)cc2)c1	/	/	/	4	/	/
Nc1nc(-c2ccccc2)c(CC(=O)O)s1	7	/	24	-6	/	/
Cc1ccccc1-n1c(SCC(=O)NC(N)=O)nc2sc(-c3ccccc3)cc2c1=O	1	31*	5	-3	6	11
O=C(N/N=C/c1ccncc1)c1cccc(N/N=C/c2ccncc2)c1	-1	6	-4	7	/	/
Cc1ccccc1-n1c(C)cc(/C=N/Nc2ccc([N+](=O)[O-])cn2)c1C	11	38*	6	-2	41*	56*
N#Cc1c(-c2ccco2)cc(-c2ccccn2)nc1N	2	28*	25	-6	15	18

Source: PubChem
